Results reported in ChEMBL document CHEMBL1125052, “Synthesis and in vitro LTD4 antagonist activity of bicyclic and monocyclic cyclopentylurethane and cyclopentylacetamide N-arylsulfonyl amides” (J Med Chem, 1990).

Target: T1, Cysteinyl leukotriene receptor 1 (Cavia porcellus) (UniProt Q2NNR5)
T1 sequence (whole entry): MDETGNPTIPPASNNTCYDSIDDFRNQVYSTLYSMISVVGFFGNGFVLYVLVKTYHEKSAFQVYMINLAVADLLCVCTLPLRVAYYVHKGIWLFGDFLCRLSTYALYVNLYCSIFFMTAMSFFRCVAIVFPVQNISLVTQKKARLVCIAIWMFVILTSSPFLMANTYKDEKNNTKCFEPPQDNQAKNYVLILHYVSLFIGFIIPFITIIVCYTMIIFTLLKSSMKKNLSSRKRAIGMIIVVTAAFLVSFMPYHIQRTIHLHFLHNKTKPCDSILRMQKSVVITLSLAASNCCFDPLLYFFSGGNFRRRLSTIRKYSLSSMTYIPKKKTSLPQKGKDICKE
Assay: Negative logarithm of molar dissociation constant on guinea pig trachea at Cysteinyl leukotriene D4 receptor, when LTE4 is used as agonist
Assay type: functional
Details: not given
How it was run: (§1)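 Guinea pig tracheal spirals, each trachea split into two sections for paired experiments, in 10-mL baths of modified Krebs' buffer at 37 °C gassed with 95% O2/5% CO2. Resting tension was 2 g, with 60 min stabilization. Responses were expressed relative to carbachol (30 μM). Test compound was preincubated 30 min before cumulative LTE4 log-increment curves; paired controls received vehicle. EC50 was obtained by linear regression and KB = [antagonist]/(dose ratio − 1).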

Question: With `COc1cc(C(=O)NS(=O)(=O)c2ccccc2)ccc1CN1CCOc2ccc(NC(=O)OC3CCCC3)cc21` as the compound, how does the pKB read?
Answer: 9.02

Question: For `COc1cc(C(=O)NS(=O)(=O)c2ccccc2)ccc1Cn1cnc2ccc(NC(=O)CC3CCCC3)cc21`, which pKB is on record?
Answer: 9.22

Question: With `COc1cc(C(=O)NS(=O)(=O)c2ccccc2)ccc1CN1CCc2ccc(NC(=O)CC3CCCC3)cc21` as the compound, how does the pKB read?
Answer: 9.11

Question: With `COc1cc(C(=O)NS(=O)(=O)c2ccccc2)ccc1Cn1cnc2ccc(NC(=O)OC3CCCC3)cc21` as the compound, how does the pKB read?
Answer: 9.2

Question: For `COc1cc(C(=O)NS(=O)(=O)c2ccccc2)ccc1Cc1csc2ccc(NC(=O)OC3CCCC3)cc12`, which pKB is on record?
Answer: 9.31

Question: Which pKB does the source give for `COc1cc(C(=O)NS(=O)(=O)c2ccccc2)ccc1Cn1nnc2ccc(NC(=O)CC3CCCC3)cc21` here?
Answer: 9.86

Question: With `COc1cc(C(=O)NS(=O)(=O)c2ccccc2)ccc1CN1CCOc2ccc(NC(=O)CC3CCCC3)cc21` as the compound, how does the pKB read?
Answer: 9.1

Question: With `COc1cc(C(=O)NS(=O)(=O)c2ccccc2C)ccc1Cc1csc2ccc(NC(=O)CC3CCCC3)cc12` as the compound, how does the pKB read?
Answer: 9.25

Question: Which pKB does the source give for `COc1cc(C(=O)NS(=O)(=O)c2ccccc2Cl)ccc1Cc1csc2ccc(NC(=O)CC3CCCC3)cc12` here?
Answer: 9.6

Question: For `COc1cc(C(=O)NS(=O)(=O)c2ccccc2)ccc1COc1cccc(NC(=O)OC2CCCC2)c1`, which pKB is on record?
Answer: 7.14

Question: Which pKB does the source give for `CNc1ccc(NC(=O)OC2CCCC2)cc1C(=O)Cc1ccc(C(=O)NS(=O)(=O)c2ccccc2C)cc1OC` here?
Answer: 9.07

System: not listed separately
Assay: Antagonist activity was determined
Assay type: functional
Details: not given
How it was run: as §1

Question: With `COc1cc(C(=O)NS(=O)(=O)c2ccccc2)ccc1Cn1ncc2ccc(NC(=O)OC3CCCC3)cc21` [ICI-198615] as the compound, how does the pA2 read?
Answer: 10.1

Target: T1, Cysteinyl leukotriene receptor 1 (Cavia porcellus)
Assay: Negative logarithm of molar dissociation constant on guinea pig trachea at LTD4 receptor, when LTE4 is used as agonist
Assay type: functional
Details: not given
How it was run: as §1

Question: Which pKB does the source give for `COc1cc(C(=O)NS(=O)(=O)c2ccccc2C)ccc1CN1CCOc2ccc(NC(=O)CC3CCCC3)cc21` here?
Answer: 9.68

Question: Which pKB does the source give for `COc1cc(C(=O)NS(=O)(=O)c2ccccc2)ccc1Cc1nn(C)c2ccc(NC(=O)OC3CCCC3)cc12` here?
Answer: 10.3

System: not listed separately
Assay: Partition coefficient (logP)
Assay type: physicochemical
Details: octanol/water

Question: With `c1ccc2[nH]cnc2c1` [BENZIMIDAZOLE] as the compound, how does the logP read?
Answer: 1.2

Question: For `c1ccc2[nH]nnc2c1` [BENZOTRIAZOLE], which logP is on record?
Answer: 1.34

Question: With `c1ccc2[nH]ncc2c1` [INDAZOLE] as the compound, how does the logP read?
Answer: 1.82

Question: For `Cn1ccc2ccccc21`, which logP is on record?
Answer: 2.72

Question: With `c1ccc2sccc2c1` [BENZOTHIOPHENE] as the compound, how does the logP read?
Answer: 3.09
